Screening results from PubChem BioAssay.
Hits are enriched below; roughly 5.8% of the tested compounds scored in any of these assays.
GASC1 inh = inhibitors of human demethylase GASC-1 KDM4C; Q9H3R0; GST-KDM4C 2-372, H3K9me3 peptide, LANCE TR-FRET; inhibition, % at 12.5 µM; hit rate 0.15% among 96,000; AID 720574;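 active = mean replicate inhibition above about 25%, with at least 55% of replicates also reaching it, limit read from the data, passing the limit was not always enough; inconclusive = only one of those two conditions met; inactive = neither condition met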
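System – N-terminal GST-fused human GASC-1 (KDM4C) fragment, residues 2-372 · Input – enzyme final amount 10 nM · Technique – LANCE TR-FRET, Eu antibody, ULight-streptavidin, EDTA, ex 340 nm, em 618/671 nm · Medium – HEPES buffer, pH 7.5, plus ascorbate · Incubation – enzyme reaction 30 min, then detection 60 min, both room temperature · Reagent – H3K9me3 peptide with Fe(II)/2OG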
T cruzi growth-1 = inhibitors of T. cruzi proliferation | T. cruzi beta-gal in NIH3T3, GalScreen luminescence, 90 h | inhibition, % at 8.34 µM | hit rate 5.9% among 77,000 | AID 624255;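 active = mean inhibition above about 93%, with at least 55% of replicates each passing it, limit read from the data, passing the limit was not always enough; inconclusive = only one of those two conditions holds; inactive = neither condition holds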
Pf Dd2 growth = blocks growth of Plasmodium falciparum Dd2 parasites | P. falciparum Dd2 growth, SYBR Green, 72 h; stronger effect = lower value | activity change, % at 10 µM | hit rate 2.3% among 94,000; in the data active = activity change below about -80%; inconclusive = no clear call, values can overlap the other calls
IDH1 R132H inh = inhibitors of human IDH1 R132H; O75874; IDH1 R132H reductase, diaphorase/resazurin fluorescence, 60 min; inhibition, % at 10 µM; hit rate 0.18% among 70,000; in the data active = inhibition above about 34%; inconclusive = no clear call, values can overlap the other calls; inactive = below about 11%
Target sequence (O75874 whole entry R132H): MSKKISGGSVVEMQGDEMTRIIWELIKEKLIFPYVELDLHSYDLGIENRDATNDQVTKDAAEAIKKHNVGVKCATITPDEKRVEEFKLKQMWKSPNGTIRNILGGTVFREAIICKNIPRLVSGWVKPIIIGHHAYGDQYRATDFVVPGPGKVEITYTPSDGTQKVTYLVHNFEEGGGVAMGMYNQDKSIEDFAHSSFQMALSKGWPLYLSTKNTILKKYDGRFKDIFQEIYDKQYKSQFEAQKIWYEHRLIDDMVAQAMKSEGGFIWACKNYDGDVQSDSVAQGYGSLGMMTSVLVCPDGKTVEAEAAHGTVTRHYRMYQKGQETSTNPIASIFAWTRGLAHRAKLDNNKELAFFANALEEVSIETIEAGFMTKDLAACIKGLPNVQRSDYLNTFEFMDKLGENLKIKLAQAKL
T cruzi growth-2 = inhibitors of T. cruzi proliferation | shares compounds with T cruzi growth-1 | T. cruzi beta-gal in NIH3T3, GalScreen luminescence, 90 h | inhibition, % at 8.35 µM | hit rate 72% among 5,600 | AID 651739;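 active = mean replicate inhibition above about 95% and at least 55% of replicates individually reaching it, limit read from the data; inconclusive = only one of the two criteria is met; inactive = neither criterion is met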
T cruzi growth-3 = Trypanosoma cruzi proliferation inhibition; shares compounds with T cruzi growth-1; T. cruzi beta-gal in NIH3T3, GalScreen luminescence, 90 h; inhibition, % at 2.09 µM; hit rate 21% among 5,600; AID 651740;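 active = mean inhibition above about 95%, with at least 55% of replicates also reaching it, limit read from the data; inconclusive = meets just one of the two conditions; inactive = meets neither condition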
NIH3T3 tox = cytotoxicity in mouse NIH/3T3 fibroblasts; shares compounds with T cruzi growth-1; NIH/3T3 viability, CellTiter-Glo ATP luminescence, 90 h; cytotoxicity (signal decrease), % at 8.35 µM; hit rate 14% among 5,600; AID 651742;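 active = mean signal decrease across replicates above about 35% based on untreated-well scatter, with enough replicates individually passing, limit read from the data; inconclusive = no rule stated though some were filed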
3T3 cytotox 2 = kills mouse NIH/3T3 fibroblasts. shares compounds with T cruzi growth-1. NIH/3T3 viability, CellTiter-Glo ATP luminescence, 90 h. hit rate 56% among 5,600. inhibition, % at 24.9 µM;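 active = mean loss of cell viability signal at or above a set limit, and enough replicates individually reaching it; inconclusive = meets only the mean limit or only the replicate share; inactive = meets neither condition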
Large screens that a line does not name were inactive (follow-up assays come after a bar, where shown).

O=C(Nc1ccc(F)cc1)N1CCCCN2[C@H](CO)[C@@H](c3ccc(C#CC4CC4)cc3)[C@@H]2C1	T cruzi growth-1 107.8 (no result: IDH1 R132H inh) | T cruzi growth-2 112.1 | T cruzi growth-3 inactive | NIH3T3 tox inactive | 3T3 cytotox 2 104.2
COc1ccccc1C#Cc1ccc([C@@H]2[C@@H](CO)N3CCCCN(C(=O)C4CCCC4)C[C@H]23)cc1	T cruzi growth-1 112 (no result: GASC1 inh, IDH1 R132H inh) | T cruzi growth-2 103 | T cruzi growth-3 inactive | NIH3T3 tox inactive | 3T3 cytotox 2 106
Cc1ccc(S(=O)(=O)Nc2ccc3c(c2)CC(=O)N([C@H](C)CO)C[C@@H](C)[C@@H](CN(C)C)O3)cc1	none (no result: IDH1 R132H inh)
COc1ccc(S(=O)(=O)Nc2ccc3c(c2)[C@@H]2C[C@H](CC(=O)N(C)C)O[C@H](CO)[C@@H]2O3)cc1	none
COc1ccc(C#Cc2ccc3c(c2)[C@H]2[C@H](CCN2C(=O)CN2CCOCC2)[C@H](CO)N3C)cc1	T cruzi growth-1 98.6 (no result: IDH1 R132H inh) | T cruzi growth-2 110.6 | T cruzi growth-3 inactive | NIH3T3 tox inactive | 3T3 cytotox 2 26.8
O=C(C[C@H]1C[C@@H]2c3cc(NC(=O)Nc4ccc(C(F)(F)F)cc4)ccc3O[C@@H]2[C@H](CO)O1)NCc1ccc(Cl)cc1	T cruzi growth-1 inconclusive | T cruzi growth-2 107.7 | T cruzi growth-3 inactive | NIH3T3 tox inactive | 3T3 cytotox 2 inactive
C[C@H](CO)N1C[C@H](C)[C@H](CN(C)Cc2ccccc2)OCCCC[C@H](C)Oc2ccc(NS(=O)(=O)c3ccc(F)cc3)cc2C1=O	GASC1 inh 59, T cruzi growth-1 inconclusive (no result: IDH1 R132H inh) | T cruzi growth-2 113 | T cruzi growth-3 inactive | NIH3T3 tox inactive | 3T3 cytotox 2 92
C[C@@H]1CN([C@H](C)CO)C(=O)c2cc(NS(=O)(=O)c3ccc(Cl)cc3)ccc2O[C@H]1CN(C)S(=O)(=O)c1cn(C)cn1	none
C[C@@H]1CN([C@H](C)CO)C(=O)c2cc(NC(=O)C3CCCCC3)ccc2O[C@@H](C)CCCCO[C@H]1CN(C)Cc1ccc(C(F)(F)F)cc1	T cruzi growth-1 inconclusive, Pf Dd2 growth inconclusive (no result: IDH1 R132H inh) | T cruzi growth-2 100.7 | T cruzi growth-3 109.1 | NIH3T3 tox inactive | 3T3 cytotox 2 49.4
CCCC(=O)Nc1ccc2c(c1)OC[C@H](C)N(C(=O)c1ccncc1)C[C@H](C)[C@H](OC)CN(C)C2=O	none
C[C@@H]1CN([C@@H](C)CO)S(=O)(=O)c2ccc(C3=CCCCC3)cc2O[C@@H]1CN(C)C(=O)C1CCCCC1	T cruzi growth-1 119.2 (no result: IDH1 R132H inh) | T cruzi growth-2 104.6 | T cruzi growth-3 inactive | NIH3T3 tox inactive | 3T3 cytotox 2 105.9
C[C@@H]1CN([C@H](C)CO)C(=O)Cc2cc(NC(=O)c3ccncc3)ccc2O[C@H]1CN(C)Cc1ccc(Oc2ccccc2)cc1	T cruzi growth-1 104.8 | T cruzi growth-2 109.2 | T cruzi growth-3 inactive | NIH3T3 tox inactive | 3T3 cytotox 2 102.5
C[C@@H]1CCCCO[C@H](CN(C)C(=O)Nc2ccc(C(F)(F)F)cc2)[C@@H](C)CN([C@H](C)CO)C(=O)c2cc(NS(=O)(=O)c3ccc(Cl)cc3)ccc2O1	T cruzi growth-1 104 | T cruzi growth-2 99 | T cruzi growth-3 inactive | NIH3T3 tox inactive | 3T3 cytotox 2 inactive
N#C[C@H]1[C@H](c2ccc(C#CCC3CCCC3)cc2)[C@@H](CO)N1C(=O)c1ccccn1	T cruzi growth-1 97 (no result: IDH1 R132H inh) | T cruzi growth-2 95 | T cruzi growth-3 111 | NIH3T3 tox inactive | 3T3 cytotox 2 104
CC(C)CC#Cc1cnc2c(c1)C(=O)N([C@@H](C)CO)C[C@@H](C)[C@H](CN(C)Cc1ccccc1F)O2	T cruzi growth-1 119 | T cruzi growth-2 108 | T cruzi growth-3 inactive | NIH3T3 tox inactive | 3T3 cytotox 2 103
Cc1ccc(-c2ccc3c(c2)O[C@H](CN(C)C(=O)Nc2ccccc2)[C@H](C)CN([C@H](C)CO)S3(=O)=O)cc1	none (no result: T cruzi growth-1)
COc1ccccc1-c1cn(CC[C@@H]2CC[C@@H](NC(=O)C3CCCCC3)[C@@H](CO)O2)nn1	none
C[C@@H]1CN([C@@H](C)CO)C(=O)c2cc(N(C)C)ccc2O[C@@H]1CN(C)C(=O)Nc1ccccc1	none (no result: T cruzi growth-1)
